Screening results deposited in PubChem BioAssay by The Scripps Research Institute Molecular Screening Center.
OX1R antag-1 – antagonists of human orexin 1 receptor; O43613; CHO/OX1R cells, Fluo-8 calcium fluorescence, orexin A; inhibition, % at 5 µM; 0.43% of 330,000 active;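 active means inhibition above its plate's threshold, mean inhibition of all tested compounds on the plate plus 3 SD, cut at about 37% in these data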
TAAR1 antagonist – antagonists of human TAAR1; Q96RJ0; CHO RD-HGA16 TAAR1, Fluo-8 calcium fluorescence, antagonist; inhibition, % at 3 µM; 1.5% of 360,000 active; AID 624466;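 active means inhibition above a per-plate cutoff, the mean inhibition of test compounds on that plate plus 3 SD, cut at about 49% in these data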
Target sequence (Q96RJ0 whole entry, looked up): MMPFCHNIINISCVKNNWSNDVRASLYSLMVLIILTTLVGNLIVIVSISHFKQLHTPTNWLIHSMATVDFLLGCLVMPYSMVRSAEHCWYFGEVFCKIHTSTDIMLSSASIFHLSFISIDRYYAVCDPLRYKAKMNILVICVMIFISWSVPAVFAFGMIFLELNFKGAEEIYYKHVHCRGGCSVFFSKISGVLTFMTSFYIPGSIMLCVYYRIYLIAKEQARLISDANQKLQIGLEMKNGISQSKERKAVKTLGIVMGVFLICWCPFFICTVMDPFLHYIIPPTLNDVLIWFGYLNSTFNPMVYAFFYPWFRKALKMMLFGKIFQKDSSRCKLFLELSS
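Material: RD-HGA16 CHO cells with stable hTAAR1 and Gα16; Dosing: single nominal final test compound concentration of 3 µM; Schedule: seeding 17-24 h prior, 75-min 37 °C, 30-min RT dye loading; Detection: kinetic Fluo-8 calcium fluorescence measurement; Measure: % inhibition from peak post-agonist over basal fluorescence ratio; Benchmarks: vehicle and agonist controls.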
OX1R antag-2 – antagonists of human orexin 1 receptor (OX1R) | OX1R-expressing cells, FRET antagonist read-out | inhibition, % at 6.6 µM | 1.8% of 330,000 active; in the data active means inhibition mostly above about 38%, no sharp cut-off; inactive means mostly below about 40%
CHO parental Ca – counter-screen for OX1R antagonists: effect in parental CHO cells | parental CHO-K1, ATP-induced calcium, Fluo-8 fluorescence | 0.63% of 330,000 active | inhibition, % at 5.6 µM;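 active means inhibition above that plate's mean sample inhibition plus 3 SD, cut at about 26% in these data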
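Test system: parental CHO cells; detection: calcium-sensitive Fluo-8 fluorescence; evaluation: percent inhibition of calcium signal; also added: ATP as calcium-mobilizing challenge; repeats: one well per compound; control set: ATP-challenged DMSO wells low, unchallenged DMSO wells high; compound: single nominal dose of 5.6 µM per compound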
GPR7 antagonist – blocks human GPR7 receptor signaling | GPR7-expressing cells, fluorescence antagonist assay | inhibition, % at 4.4 µM | 1.1% of 290,000 active | AID 1861; in the data active means inhibition above about 16%, passing the limit was not always enough;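 further: cells stimulated with the agonist NPW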
TAAR1 ag – human TAAR1 agonism; Q96RJ0; CHO RD-HGA16 TAAR1, Fluo-8 calcium fluorescence; vehicle wells 0%, saturating PEA agonist 100%; activation, % at 3 µM; 0.99% of 360,000 active;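 active means activation above the mean activation of all test compounds in the run plus 3 SD, cut at about 38% in these data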
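Assay system – CHO-derived RD-HGA16 cells with stable Gα16 and human TAAR1 · Compound dosing – one-point dosing at 3 µM (nominal) · Incubation – 17-24 h seeding, 75 min 37 °C dye, 30 min RT · Measured by – kinetic Fluo-8 calcium fluorescence · Control set – DMSO vehicle as 0%, PEA at EC100 as 100% · Repeats – single well for each compound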
TAAR1 ag confirm – confirmation of human TAAR1 agonists. shares compounds with TAAR1 ag. CHO RD-HGA16 TAAR1, Fluo-8 calcium fluorescence; scaled: DMSO 0%, maximal phenethylamine 100%. activation, % at 3 µM. 82% of 2,400 active;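 active means activation above a cutoff set at the run's mean compound activation plus 3 SD, cut at about 39% in these data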
Ga16 ag counter – nonselective agonist in parental cells, TAAR1 agonist counter-screen; activation, % at 3 µM; AID 651787; shares compounds with TAAR1 ag; 50% of 2,400 active; CHO-Ga16 parental, Fluo-8 calcium fluorescence; normalized to maximal ATP response, DMSO zero;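 active means activation above the run cutoff, the mean activation over all tested wells plus 3 SD, cut at about 12% in these data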
TAAR1 desens – human TAAR1 agonist that also desensitizes the receptor; CHO RD-HGA16 hTAAR1, Fluo-8 calcium, beta-PEA response inhibition; inhibition, % at 3 µM; 46% of 2,400 active; shares compounds with TAAR1 ag; AID 651951;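 active means inhibition above the run cutoff, the mean inhibition of all test compounds plus 3 SD, cut at about 49% in these data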;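 further: beta-PEA stimulus applied at its EC80; loss of beta-PEA calcium signal after compound pretreatment read as receptor desensitization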
Ga16 nonsel ant – nonselective Ga16 antagonist in TAAR1 agonist counter-screen. shares compounds with TAAR1 ag. CHO-Ga16 ATP-induced calcium, Fluo-8 fluorescence. inhibition, % at 3 µM. 39% of 2,400 active. AID 651952;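 active means inhibition above the plate's mean compound inhibition plus 3 SD, computed per plate, cut at about 22% in these data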
Each line names hits and unclear results; the compound was inactive in the other large screens (follow-up assays come after a bar, where shown). In the library only some 4.6% were active in any assay of this set; here they are far more common.

CCCCn1c(O)c(C(CC)=NCCc2ccccc2)c(=O)[nH]c1=O	TAAR1 antagonist 70.0, TAAR1 ag 58.0 | TAAR1 ag confirm 68.4 | Ga16 ag counter inactive | TAAR1 desens inactive | Ga16 nonsel ant 23.4
CCC(=NCCc1ccccc1)c1c(O)n(C)c(=O)n(C)c1=O	TAAR1 ag 62.4 | TAAR1 ag confirm 60.6 | Ga16 ag counter inactive | TAAR1 desens inactive | Ga16 nonsel ant 32.2
CN1CN(c2ccccc2)C2(CCN(CCCSc3ccccc3NC(=O)/C=C/c3ccccc3)CC2)C1=O	TAAR1 antagonist 101.8, TAAR1 ag 122.2 (no result: OX1R antag-1, OX1R antag-2, CHO parental Ca, GPR7 antagonist) | TAAR1 ag confirm 125.2 | Ga16 ag counter 97.3 | TAAR1 desens 106.6 | Ga16 nonsel ant 96.6
COc1ccc2c(CCN)c[nH]c2c1	TAAR1 ag 52.0 | TAAR1 ag confirm 79.8 | Ga16 ag counter inactive | TAAR1 desens inactive | Ga16 nonsel ant inactive
C[C@]12CCC3C(CC[C@H]4C[C@H](O)CC[C@]34C)C1C[C@@H](O)[C@@H]2O (some centres not stated)	none (no result: GPR7 antagonist)
CCC(CC)N1CCN(C(=O)Cc2ccccc2)CC1	none
O=C1C2CC=CCC2C(=O)N1SC(Cl)(Cl)Cl (configuration not stated)	TAAR1 antagonist 53.8, TAAR1 ag 57.4 (no result: OX1R antag-1, OX1R antag-2, CHO parental Ca, GPR7 antagonist) | TAAR1 ag confirm 42.9 | Ga16 ag counter 25.8 | TAAR1 desens 55.0 | Ga16 nonsel ant 48.9
C=CCn1c(O)c(C(CC)=NCCc2ccccc2)c(=O)[nH]c1=O	TAAR1 ag 73.6 | TAAR1 ag confirm 77.9 | Ga16 ag counter inactive | TAAR1 desens inactive | Ga16 nonsel ant inactive
C=CCn1c(O)c(C(C)=NCC2CCCO2)c(=O)[nH]c1=O (configuration not stated)	none
Cc1ccc2cc(CNCCc3ccccc3C)c(=O)[nH]c2c1	TAAR1 antagonist 80.8, TAAR1 ag 75.5 | TAAR1 ag confirm 83.3 | Ga16 ag counter inactive | TAAR1 desens 92.3 | Ga16 nonsel ant inactive
FC(F)(F)Oc1ccc(C2NCc3ccccc3-n3cccc32)cc1 (configuration not stated)	none
COc1cc(OC)c(OC)cc1CNCCc1ccc(F)cc1	none (no result: OX1R antag-1, OX1R antag-2, CHO parental Ca)
Cc1cccc(CCNCc2cc3cc(C)cc(C)c3[nH]c2=O)c1	TAAR1 antagonist 77.9, TAAR1 ag 107.6 | TAAR1 ag confirm 101.8 | Ga16 ag counter inactive | TAAR1 desens 90.4 | Ga16 nonsel ant inactive
